Data as given in ChEMBL document CHEMBL4834419 (J Med Chem, 2021).
The source made the active and inactive calls. No cut-off for these calls is given here.

What was measured:
[1] = target: T1, Retinoic acid receptor RXR-alpha (Homo sapiens, UniProt P19793); test: Agonist activity at human RXRalpha transfected in human HEK293T cells co-expressing pFR/pRL-Luc incubated for 14 to 16 hrs by hybrid reporter gene assay; type: cell-based
T1 sequence (P19793 whole entry): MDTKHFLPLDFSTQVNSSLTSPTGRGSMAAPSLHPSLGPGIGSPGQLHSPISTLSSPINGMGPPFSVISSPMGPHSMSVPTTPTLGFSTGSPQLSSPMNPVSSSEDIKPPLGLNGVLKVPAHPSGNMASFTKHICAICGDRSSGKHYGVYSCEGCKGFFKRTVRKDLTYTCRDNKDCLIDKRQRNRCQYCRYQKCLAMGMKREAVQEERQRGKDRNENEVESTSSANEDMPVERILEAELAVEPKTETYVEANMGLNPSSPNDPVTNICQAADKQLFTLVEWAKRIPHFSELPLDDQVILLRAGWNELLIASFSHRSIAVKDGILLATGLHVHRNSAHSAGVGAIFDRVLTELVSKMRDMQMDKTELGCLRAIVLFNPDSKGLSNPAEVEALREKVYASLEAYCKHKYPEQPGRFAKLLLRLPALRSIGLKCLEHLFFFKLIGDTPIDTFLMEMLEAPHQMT

[2] = target: T2, Retinoic acid receptor RXR-beta (Homo sapiens, UniProt P28702); test: Agonist activity at human RXRbeta transfected in human HEK293T cells co-expressing pFR/pRL-Luc incubated for 14 to 16 hrs by hybrid reporter gene assay; type: cell-based
T2 sequence (P28702 whole entry): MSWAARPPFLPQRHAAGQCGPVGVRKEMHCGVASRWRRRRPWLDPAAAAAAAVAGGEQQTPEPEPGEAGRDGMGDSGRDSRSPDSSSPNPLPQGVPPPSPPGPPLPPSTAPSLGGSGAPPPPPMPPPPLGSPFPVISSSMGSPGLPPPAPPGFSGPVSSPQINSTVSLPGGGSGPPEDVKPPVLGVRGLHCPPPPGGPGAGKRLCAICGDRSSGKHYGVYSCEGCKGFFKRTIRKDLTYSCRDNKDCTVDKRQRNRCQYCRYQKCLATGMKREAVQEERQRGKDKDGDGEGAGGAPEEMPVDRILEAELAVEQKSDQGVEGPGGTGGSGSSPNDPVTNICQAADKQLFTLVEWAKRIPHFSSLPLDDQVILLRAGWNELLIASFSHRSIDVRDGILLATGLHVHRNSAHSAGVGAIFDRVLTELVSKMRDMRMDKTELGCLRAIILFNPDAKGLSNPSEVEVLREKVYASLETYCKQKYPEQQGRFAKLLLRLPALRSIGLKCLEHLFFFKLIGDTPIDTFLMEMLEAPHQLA

[3] = target: T3, Retinoic acid receptor RXR-gamma (Homo sapiens, UniProt P48443); test: Agonist activity at human RXRgamma transfected in human HEK293T cells co-expressing pFR/pRL-Luc incubated for 14 to 16 hrs by hybrid reporter gene assay; type: cell-based
T3 sequence (P48443 whole entry): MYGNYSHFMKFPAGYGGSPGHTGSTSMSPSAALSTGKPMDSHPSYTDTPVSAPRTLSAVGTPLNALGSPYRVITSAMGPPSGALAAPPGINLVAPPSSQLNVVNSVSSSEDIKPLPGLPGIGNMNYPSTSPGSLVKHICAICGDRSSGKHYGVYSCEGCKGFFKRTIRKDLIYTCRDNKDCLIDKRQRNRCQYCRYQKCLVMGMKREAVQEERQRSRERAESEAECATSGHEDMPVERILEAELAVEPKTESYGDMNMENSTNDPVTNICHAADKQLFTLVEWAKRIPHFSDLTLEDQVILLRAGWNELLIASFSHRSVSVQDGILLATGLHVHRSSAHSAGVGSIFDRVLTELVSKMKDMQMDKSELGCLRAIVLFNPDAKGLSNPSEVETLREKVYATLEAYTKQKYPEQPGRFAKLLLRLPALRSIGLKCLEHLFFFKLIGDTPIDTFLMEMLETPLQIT

[4] = Metabolic stability in Sprague-Dawley rat liver microsomes assessed as compound degradation at 10 uM incubated for 60 min by HPLC analysis; type: ADME; settings: 1 h
Outline: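 Compound at 10 μM final in 0.1 M phosphate, pH 7.4, was preincubated 5 min at 37 °C with an NADPH-regenerating system. Sprague-Dawley rat liver microsomes were then added. Reactions were stopped with ice-cold methanol at 0, 15, 30 and 60 min and remaining compound quantified by HPLC against an external calibration. Controls: no NADPH, heat-inactivated microsomes. Three independent experiments.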

[5] = target: T4, Retinoic acid receptor RXR-alpha (Homo sapiens) (UniProt P19793); test: Agonist activity at human RXRalpha transfected in human HEK293T cells co-expressing pFR/pRL-Luc at 30 uM incubated for 14 to 16 hrs by hybrid reporter gene assay; type: cell-based; settings: time 14-16 hrs
T4 sequence (whole entry): T1 sequence (P19793 whole entry)
Outline: (§1)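 Gal4 hybrid reporter assay in HEK293T cells, seeded 24 h before transfection (Lipofectamine LTX, Opti-MEM) with pFR-Luc, pRL-SV40 and pFA-CMV plasmid carrying the hinge region and LBD of the human receptor. After 5 h, compound added in 0.1% DMSO, with 0.1% DMSO alone as untreated control. Dual-Glo luciferase read after 14−16 h; firefly/renilla normalized; duplicates, ≥2 independent experiments.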

[6] = target: T5, Retinoic acid receptor RXR-beta (Homo sapiens) (UniProt P28702); test: Agonist activity at human RXRbeta transfected in human HEK293T cells co-expressing pFR/pRL-Luc at 30 uM incubated for 14 to 16 hrs by hybrid reporter gene assay; type: cell-based; settings: time 14-16 hrs; outline: as §1
T5 sequence (whole entry): T2 sequence (P28702 whole entry)

[7] = target: T6, Retinoic acid receptor RXR-gamma (Homo sapiens) (UniProt P48443); test: Agonist activity at human RXRgamma transfected in human HEK293T cells co-expressing pFR/pRL-Luc at 30 uM incubated for 14 to 16 hrs by hybrid reporter gene assay; type: cell-based; settings: time 14-16 hrs; outline: as §1
T6 sequence (whole entry): T3 sequence (P48443 whole entry)

[8] = target: T6, Retinoic acid receptor RXR-gamma (Homo sapiens); test: Agonist activity at human RXRgamma transfected in human HEK293T cells co-expressing pFR/pRL-Luc at 50 uM incubated for 14 to 16 hrs by hybrid reporter gene assay; type: cell-based; settings: time 14-16 hrs; outline: as §1

SMILES: COc1cccc(-c2oc(CCC(=O)O)nc2-c2ccccc2)c1
- EC50 [1]: 1400 nM
- EC50 [2]: 1800 nM
- EC50 [3]: > 10000 nM

SMILES: O=C(O)CCc1nc(-c2ccccc2)c(-c2cc(Cl)cc(Cl)c2)o1
- EC50 [1]: 60 nM
- EC50 [2]: 50 nM
- EC50 [3]: 200 nM
- Stabilty [4]: Stable

SMILES: O=C(O)CCc1cc(-c2cc(C(F)(F)F)cc(C(F)(F)F)c2)n(-c2ccc(Cl)cc2)n1
- EC50 [2]: 270 nM
- EC50 [3]: 460 nM

SMILES: N#Cc1ccc(-n2nc(CCC(=O)O)cc2-c2cc(Cl)cc(Cl)c2)cc1
- EC50 [1]: 7700 nM
- EC50 [2]: 2000 nM
- EC50 [3]: 6000 nM

SMILES: O=C(O)CCCc1nc(-c2ccccc2)c(-c2ccccc2)o1
- EC50 [1]: 7900 nM
- EC50 [2]: 13500 nM
- EC50 [3]: 43000 nM

SMILES: O=C(O)CCc1nc(-c2ccc(Cl)c(Cl)c2)c(-c2ccccc2)o1
- EC50 [1]: 620 nM
- EC50 [2]: 1300 nM
- EC50 [3]: 4500 nM

SMILES: O=C(O)CCc1cc(-c2cc(Cl)cc(Cl)c2)n(-c2ccccc2)n1
- EC50 [3]: 1600 nM

SMILES: O=C(O)CCc1nc(-c2ccc(Cl)cc2)c(-c2ccccc2)o1
- EC50 [1]: 1300 nM
- EC50 [2]: 2400 nM
- EC50 [3]: 1400 nM

SMILES: O=C(O)CCc1nc(-c2ccccc2)c(-c2cc(Cl)ccc2Cl)o1
- EC50 [1]: 5800 nM
- EC50 [2]: 1400 nM
- EC50 [3]: > 20000 nM

SMILES: COc1ccc(-n2nc(CCC(=O)O)cc2-c2cc(Cl)cc(Cl)c2)cc1
- EC50 [1]: 1600 nM
- EC50 [2]: 1400 nM
- EC50 [3]: 4000 nM

SMILES: O=C(O)Cc1nc(-c2ccccc2)c(-c2ccccc2)o1
- Activity [5]: inactive
- Activity [6]: inactive
- Activity [7]: inactive

SMILES: O=C(O)CCc1nc(-c2ccccc2)c(-c2cc(F)cc(F)c2)o1
- EC50 [2]: 50 nM

SMILES: O=C(O)CCc1nc(-c2ccccc2)c(-c2ccccc2Cl)o1
- EC50 [1]: 17000 nM
- EC50 [2]: 19100 nM
- Activity [8]: inactive

SMILES: O=C(O)CCc1nc(-c2cc(Cl)cc(Cl)c2)c(-c2ccccc2)o1
- EC50 [2]: 3400 nM
- EC50 [3]: 2800 nM

SMILES: O=C(O)CCc1cc(-c2cc(Cl)cc(Cl)c2)n(-c2ccc(F)cc2)n1
- EC50 [1]: 430 nM
- EC50 [2]: 470 nM
- EC50 [3]: 1640 nM

SMILES: Cc1ccc(-c2nc(CCC(=O)O)oc2-c2ccccc2)cc1
- EC50 [2]: 14400 nM
- EC50 [3]: > 100000 nM

SMILES: Cc1ccc(-c2oc(CCC(=O)O)nc2-c2ccccc2)cc1
- EC50 [1]: 1000 nM
- EC50 [2]: 1600 nM
- EC50 [3]: > 10000 nM

SMILES: Cc1ccccc1-c1nc(CCC(=O)O)oc1-c1ccccc1
- EC50 [1]: 6500 nM
- EC50 [2]: 39000 nM
- EC50 [3]: 25000 nM

SMILES: Cc1ccccc1-c1oc(CCC(=O)O)nc1-c1ccccc1
- EC50 [1]: 16900 nM
- EC50 [3]: > 30000 nM

SMILES: Cn1ccc(-n2nc(CCC(=O)O)cc2-c2cc(Cl)cc(Cl)c2)n1
- EC50 [1]: > 30000 nM
- EC50 [2]: > 30000 nM
- EC50 [3]: > 30000 nM

SMILES: O=C(O)CCc1nc(-c2ccccc2Cl)c(-c2ccccc2)o1
- EC50 [1]: 36000 nM
- EC50 [2]: 48000 nM
- Activity [8]: inactive

SMILES: Cc1ccc(-n2nc(CCC(=O)O)cc2-c2cc(Cl)cc(Cl)c2)cc1
- EC50 [1]: 2500 nM
- EC50 [2]: 1400 nM
- EC50 [3]: 3000 nM

SMILES: O=C(O)CCc1cc(-c2cc(Cl)cc(Cl)c2)n(-c2cccc(Cl)c2)n1
- EC50 [1]: 3100 nM
- EC50 [2]: 2000 nM
- EC50 [3]: 3500 nM

SMILES: O=C(O)CCc1nc(-c2ccccc2)co1
- Activity [5]: inactive
- Activity [6]: inactive
- Activity [7]: inactive

SMILES: O=C(O)CCc1nc(-c2ccccc2)c(-c2cccc(Cl)c2Cl)o1
- EC50 [1]: 1200 nM
- EC50 [3]: 3200 nM

SMILES: NC(=O)CCc1nc(-c2ccccc2)c(-c2ccccc2)o1
- Activity [5]: inactive
- Activity [6]: inactive
- Activity [7]: inactive

SMILES: O=C(O)CCc1nc(-c2ccccc2)c(-c2ccc(Cl)c(Cl)c2)o1
- EC50 [1]: 510 nM
- EC50 [2]: 870 nM
- EC50 [3]: 1500 nM

SMILES: O=C(O)CCc1nc(-c2ccccc2)c(-c2ccc(Cl)cc2)o1
- EC50 [3]: 19000 nM

SMILES: O=C(O)CCc1nc(-c2cc(Cl)cc(Cl)c2)c(-c2cc(Cl)cc(Cl)c2)o1
- EC50 [1]: 1030 nM
- EC50 [2]: 1500 nM

SMILES: O=C(O)CCCc1nc(-c2ccccc2)c(-c2cc(Cl)cc(Cl)c2)o1
- EC50 [1]: 480 nM
- EC50 [2]: 500 nM
- EC50 [3]: 1300 nM

SMILES: O=C(O)CCc1nc(-c2ccccc2)c(-c2ccccc2)o1 [OXAPROZIN]
- EC50 [2]: 25000 nM
- EC50 [3]: 40100 nM

SMILES: Cc1cc(C)cc(-c2oc(CCC(=O)O)nc2-c2ccccc2)c1
- EC50 [1]: 300 nM
- EC50 [2]: 900 nM

SMILES: O=C(O)CCCCc1nc(-c2ccccc2)c(-c2ccccc2)o1
- EC50 [1]: 8400 nM
- EC50 [2]: 12400 nM
- Activity [8]: inactive

SMILES: O=C(O)CCc1nc(-c2ccccc2)c(-c2cccc(C(F)(F)F)c2)o1
- EC50 [1]: 70 nM
- EC50 [2]: 80 nM
- EC50 [3]: 300 nM

SMILES: Cc1cccc(-c2oc(CCC(=O)O)nc2-c2ccccc2)c1
- EC50 [1]: 500 nM
- EC50 [2]: 900 nM
- EC50 [3]: 3500 nM

SMILES: O=C(O)CCCc1cc(-c2cc(Cl)cc(Cl)c2)n(-c2ccc(Cl)cc2)n1
- EC50 [1]: 1300 nM
- EC50 [2]: 1100 nM
- EC50 [3]: 3000 nM

SMILES: CC(C)(C)c1cc(-c2oc(CCC(=O)O)nc2-c2ccccc2)cc(C(C)(C)C)c1
- EC50 [2]: 130 nM
- EC50 [3]: 500 nM

SMILES: O=C(O)CCc1ncc(-c2ccccc2)o1
- Activity [5]: inactive
- Activity [6]: inactive
- Activity [7]: inactive

SMILES: O=C(O)CCc1nc(-c2ccccc2)c(-c2cccc(Cl)c2)o1
- EC50 [2]: 600 nM

SMILES: O=C(O)CCc1nc(-c2cccc(Cl)c2)c(-c2ccccc2)o1
- EC50 [1]: 1900 nM
- EC50 [2]: 2900 nM
- EC50 [3]: 6700 nM

SMILES: O=C(O)c1nc(-c2ccccc2)c(-c2ccccc2)o1
- EC50 [1]: > 50000 nM
- EC50 [2]: > 50000 nM
- EC50 [3]: > 50000 nM

SMILES: O=C(O)CCc1nc(-c2ccc(Cl)cc2)c(-c2cc(Cl)cc(Cl)c2)o1
- EC50 [1]: 180 nM
- EC50 [2]: 290 nM
- EC50 [3]: 400 nM

SMILES: Cc1cccc(-c2nc(CCC(=O)O)oc2-c2ccccc2)c1
- EC50 [2]: 4800 nM
